≈ marks a conversion by molar mass, not a printed value.
Key:
Type in all cases: functional
Escherichia coli = assay: MIC against aerobic organism Escherichia coli strain 2891
Outline: (§1)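 Agar-dilution MIC in µg/mL against aerobic bacterial strains on tryptocase soy agar, with inoculum applied as spots. Most series used 10^5 cfu per spot, and a later series used 10^4 cfu per spot. In some tables, footnoted strains were instead tested on Mueller-Hinton or nutrient agar. β-Lactamase-producing strains are flagged.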

Klebsiella aerogenes = assay: Minimum inhibitory concentration against aerobic organism Enterobacter aerogenes strain 2906; outline: as §1
Enterobacter cloacae = assay: Minimum inhibitory concentration against aerobic organism Enterobacter cloacae strain 2646; outline: as §1
Klebsiella pneumoniae = assay: Minimum inhibitory concentration against aerobic organism Klebsiella pneumoniae strain 2882; outline: as §1
Morganella morganii = assay: Minimum inhibitory concentration against aerobic organism Morganella morganii strain 2833; outline: as §1
Pseudomonas aeruginosa = assay: Minimum inhibitory concentration against aerobic organism Pseudomonas aeruginosa strain 2835; outline: as §1
Proteus mirabilis = assay: Minimum inhibitory concentration against aerobic organism Proteus mirabilis strain 2830; outline: as §1
Proteus vulgaris = assay: Minimum inhibitory concentration against aerobic organism Proteus vulgaris strain 2829; outline: as §1
[1] = Minimum inhibitory concentration against aerobic organism Salmonella schottmuelleri strain 2837; outline: as §1
Serratia marcescens = assay: Minimum inhibitory concentration against aerobic organism Serratia marcescens strain 2852; outline: as §1
Streptococcus pyogenes = assay: Minimum inhibitory concentration against aerobic organism Streptococcus pyogenes strain 3124; outline: as §1
Staphylococcus aureus = assay: Minimum inhibitory concentration against aerobic organism Staphylococcus aureus strain 2868; details: Staphylococcus aureus; read-out: MIC; outline: as §1
Enterococcus faecalis = assay: Minimum inhibitory concentration against aerobic organism Streptococcus faecalis strain 2864; outline: as §1
Shigella = assay: Minimum inhibitory concentration against aerobic organism Shigella species strain 2880; outline: as §1
[2] = Escherichia coli, read-out: MIC
[3] = Klebsiella aerogenes, read-out: MIC
[4] = Enterobacter cloacae, read-out: MIC
[5] = Klebsiella pneumoniae, read-out: MIC
[6] = Morganella morganii, read-out: MIC
[7] = Proteus mirabilis, read-out: MIC
[8] = Proteus vulgaris, read-out: MIC
[9] = Serratia marcescens, read-out: MIC
[10] = Streptococcus pyogenes, read-out: MIC

| Structure (SMILES) | MIC (Pseudomonas aeruginosa) | MIC (Staphylococcus aureus) | MIC (Enterococcus faecalis) | MIC (Escherichia coli; [2]) | MIC (Klebsiella aerogenes; [3]) | MIC (Enterobacter cloacae; [4]) | MIC (Klebsiella pneumoniae; [5]) | MIC (Morganella morganii; [6]) | MIC (Proteus mirabilis; [7]) | MIC (Proteus vulgaris; [8]) | MIC ([1]; Salmonella, read-out: MIC) | MIC (Serratia marcescens; [9]) | MIC (Streptococcus pyogenes; [10]) | MIC (Shigella; Shigella, read-out: MIC) | also measured |
| --- | --- | --- | --- | --- | --- | --- | --- | --- | --- | --- | --- | --- | --- | --- | --- |
| Cn1nnnc1SCC1=C(C(=O)[O-])N2C(=O)[C@@H](Nc3cc[n+](C)cc3)[C@H]2SC1 (stereo in doubt; 15b) | > 128 mg/L | > 128 mg/L | > 128 mg/L |  |  |  |  |  |  |  |  |  |  |  | MIC (Escherichia coli): >128 mg/L; MIC (Klebsiella aerogenes): 16 mg/L (≈ 38.1 µM); MIC (Enterobacter cloacae): >128 mg/L; MIC (Klebsiella pneumoniae): 64 mg/L (≈ 153 µM); MIC (Morganella morganii): >128 mg/L; MIC (Proteus mirabilis): >128 mg/L; MIC (Proteus vulgaris): 4 mg/L (≈ 9.54 µM); MIC [1]: >128 mg/L; MIC (Serratia marcescens): 64 mg/L (≈ 153 µM); MIC (Streptococcus pyogenes): 32 mg/L (≈ 76.3 µM); MIC (Shigella): >128 mg/L |
| Cn1nnnc1SCC1=C(C(=O)[O-])N2C(=O)C(Nc3ccc(Cl)c[n+]3C)C2SC1 (centres undefined) | > 128 mg/L | > 128 mg/L | > 128 mg/L | 2 mg/L (≈ 4.41 µM) | > 128 mg/L | > 128 mg/L | 64 mg/L (≈ 141 µM) | > 128 mg/L | > 128 mg/L | 1 mg/L (≈ 2.2 µM) | 4 mg/L (≈ 8.81 µM) | > 128 mg/L | 32 mg/L (≈ 70.5 µM) | 8 mg/L (≈ 17.6 µM) |  |
| Cn1nnnc1SCC1=C(C(=O)[O-])N2C(=O)[C@@H](Nc3cc[n+](CCc4ccccc4)cc3)[C@H]2SC1 | > 128 mg/L | 4 mg/L (≈ 7.85 µM) | > 128 mg/L | 4 mg/L (≈ 7.85 µM) | 64 mg/L (≈ 126 µM) | 8 mg/L (≈ 15.7 µM) | 1 mg/L (≈ 1.96 µM) | > 128 mg/L | > 128 mg/L | > 128 mg/L | 1 mg/L (≈ 1.96 µM) | > 128 mg/L | < 0.5 mg/L | < 0.5 mg/L |  |
| CC(C)[n+]1ccc(N[C@@H]2C(=O)N3C(C(=O)[O-])=C(CSc4nnnn4C)CS[C@H]23)cc1 | > 128 mg/L | 32 mg/L (≈ 71.5 µM) | 128 mg/L (≈ 286 µM) | 0.5 mg/L (≈ 1.12 µM) | 128 mg/L (≈ 286 µM) | 32 mg/L (≈ 71.5 µM) | 16 mg/L (≈ 35.8 µM) | > 128 mg/L | 128 mg/L (≈ 286 µM) | < 0.06 mg/L | 0.125 mg/L (≈ 0.279 µM) | > 128 mg/L | 1 mg/L (≈ 2.23 µM) | 0.5 mg/L (≈ 1.12 µM) |  |
| Cn1nnnc1SCC1=C(C(=O)[O-])N2C(=O)[C@@H](Nc3cc[n+](Cc4ccco4)cc3)[C@H]2SC1 | 128 mg/L (≈ 264 µM) | 2 mg/L (≈ 4.12 µM) | 128 mg/L (≈ 264 µM) | 0.06 mg/L (≈ 0.124 µM) | 8 mg/L (≈ 16.5 µM) | 8 mg/L (≈ 16.5 µM) | 0.06 mg/L (≈ 0.124 µM) | > 128 mg/L | 16 mg/L (≈ 33 µM) | < 0.25 mg/L | 0.0075 mg/L (≈ 0.0154 µM) | 128 mg/L (≈ 264 µM) | 0.03 mg/L (≈ 0.0618 µM) | 0.0075 mg/L (≈ 0.0154 µM) |  |
| COC(=O)c1ccc(NC2C(=O)N3C(C(=O)[O-])=C(CSc4nnnn4C)CSC23)[n+](C)c1 (centres undefined) | > 128 mg/L | > 128 mg/L | > 128 mg/L | > 128 mg/L | > 128 mg/L | > 128 mg/L | > 128 mg/L | > 128 mg/L | > 128 mg/L | > 128 mg/L | 128 mg/L (≈ 268 µM) | > 128 mg/L | 16 mg/L (≈ 33.5 µM) | > 128 mg/L |  |
| CC(=O)OCC1=C(C(=O)[O-])N2C(=O)[C@@H](Nc3cc[n+](C)cc3)[C@H]2SC1 | > 128 mg/L | 64 mg/L (≈ 176 µM) | > 128 mg/L | > 128 mg/L | > 128 mg/L | > 128 mg/L | 32 mg/L (≈ 88.1 µM) | > 128 mg/L | > 128 mg/L | < 0.5 mg/L | 8 mg/L (≈ 22 µM) | > 128 mg/L | 2 mg/L (≈ 5.5 µM) | 64 mg/L (≈ 176 µM) |  |
| Cn1nnnc1SCC1=C(C(=O)[O-])N2C(=O)[C@@H](Nc3cc[n+](COCC(Cl)(Cl)Cl)cc3)[C@H]2SC1 | > 128 mg/L | 2 mg/L (≈ 3.53 µM) | > 128 mg/L | < 0.06 mg/L | 8 mg/L (≈ 14.1 µM) | 0.125 mg/L (≈ 0.221 µM) | 0.125 mg/L (≈ 0.221 µM) | 32 mg/L (≈ 56.4 µM) | 64 mg/L (≈ 113 µM) | < 0.06 mg/L | < 0.06 mg/L | 64 mg/L (≈ 113 µM) | < 0.06 mg/L | < 0.06 mg/L |  |
| Cn1nnnc1SCC1=C(C(=O)[O-])N2C(=O)[C@@H](Nc3cc[n+](Cc4ccc(C#N)cc4)cc3)[C@H]2SC1 | > 128 mg/L | 32 mg/L (≈ 61.5 µM) | > 128 mg/L | 0.25 mg/L (≈ 0.48 µM) | 8 mg/L (≈ 15.4 µM) | 8 mg/L (≈ 15.4 µM) | 1 mg/L (≈ 1.92 µM) | 128 mg/L (≈ 246 µM) | 128 mg/L (≈ 246 µM) | 16 mg/L (≈ 30.7 µM) | 0.125 mg/L (≈ 0.24 µM) | 128 mg/L (≈ 246 µM) | 0.125 mg/L (≈ 0.24 µM) | < 0.06 mg/L |  |
| Cn1nnnc1SCC1=C(C(=O)[O-])N2C(=O)C(Nc3cccc[n+]3C)C2SC1 (centres undefined) | > 128 mg/L | > 128 mg/L | > 128 mg/L | 64 mg/L (≈ 153 µM) | 16 mg/L (≈ 38.1 µM) | > 128 mg/L | 128 mg/L (≈ 305 µM) | > 128 mg/L | 128 mg/L (≈ 305 µM) | 0.5 mg/L (≈ 1.19 µM) | > 128 mg/L | > 128 mg/L | 32 mg/L (≈ 76.3 µM) | 32 mg/L (≈ 76.3 µM) |  |
| Cc1ccccc1-[n+]1ccc(N[C@@H]2C(=O)N3C(C(=O)[O-])=C(CSc4nnnn4C)CS[C@H]23)cc1 | > 128 mg/L | 32 mg/L (≈ 64.6 µM) | > 128 mg/L | 2 mg/L (≈ 4.04 µM) | > 128 mg/L | > 128 mg/L | 128 mg/L (≈ 258 µM) | > 128 mg/L | > 128 mg/L | 2 mg/L (≈ 4.04 µM) | 2 mg/L (≈ 4.04 µM) | > 128 mg/L | 0.25 mg/L (≈ 0.504 µM) | 1 mg/L (≈ 2.02 µM) |  |
